Experiment: lowest concentration at which glucose utilized was greater than or equal to 140% of control value tested in a glucose utilization L6 myocyte in vitro assay
Type: functional, Rattus norvegicus
Method in brief: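 Differentiated rat L6 myotubes (day 11 or 13 after plating) exposed 20 h to compound in serum-free DMEM with 15 mM glucose and 1% final DMSO. Tested in quadruplicate at 3, 10, 30, 100, 300 µM. Glucose left in the medium read by glucose oxidase. Value is the lowest concentration giving at least 40% more utilization than control.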

| Structure (SMILES) | Lowest effective concentration for glucose utilization ≥140% of control |
| --- | --- |
| CS(=O)(=O)N1C[C@@H](COc2ccc(Cl)cc2)O[C@@H]1c1ccc(Cl)c(Cl)c1 | 30 µM |
| CC(C)(O)c1cc(-c2ccc(Cl)cc2)no1 | 100 µM |
| O=C1CC[C@]2(c3cccc4ccccc34)O[C@H](COc3ccc(Cl)cc3)CN12 | >300 µM |
| O=C1CC[C@]2(c3ccc(Cl)cc3)O[C@H](COc3ccc(Cl)cc3)CCN12 | >300 µM |
| O=C1CC[C@]2(c3ccc(Cl)c(Cl)c3)O[C@@H](COc3ccc(Cl)cc3)CN12 | 30 µM |
| O=C1CC[C@]2(c3ccc(Cl)cc3)O[C@H](COCCO)CN12 | >300 µM |
| O=C1CC[C@]2(c3ccc(Cl)c(Cl)c3)OC(COc3ccc(Cl)cc3)CN12 (single isomer, unassigned) | >300 µM |
| CC(=O)N(C[C@@H]1CN2C(=O)CC[C@]2(c2ccc(Cl)cc2)O1)c1ccc(Cl)cc1 | >300 µM |
| O=C(O)c1cc(CO)on1 | >300 µM |
| O=C1CC[C@]2(c3ccc(Cl)c(Cl)c3)O[C@H](COc3ccc(Cl)cc3)CN12 | 10 µM |
| Cc1cc(CO)on1 | >300 µM |
| O=C(Nc1ccccc1)N1C[C@H](COc2ccc(Cl)cc2)O[C@@H]1c1ccc(Cl)c(Cl)c1 | 30 µM |
| O=C1CC[C@]2(c3ccc(Cl)cc3)O[C@@H](CO)CN12 | >300 µM |
| OCc1cc(Cc2ccccc2)no1 | >300 µM |
| O=C1CC[C@]2(c3ccncc3)O[C@H](COc3ccc(Cl)cc3)CN12 | 30 µM |
| CC1(C)C[C@]2(c3ccc(Oc4ccccc4)cc3)OCCN2C1=O | 10 µM |
| O=C1CC[C@]2(c3ccc(Cl)cc3)O[C@H](CO)CN12 | >300 µM |
| CC(=O)c1cc(CO)on1 | >300 µM |
| O=C(c1ccccc1)N1C[C@@H](COc2ccc(Cl)cc2)O[C@@H]1c1ccc(Cl)c(Cl)c1 | >300 µM |
| OCc1cc(-c2ccc(Cl)c(Cl)c2)no1 | 30 µM |
| O=C1CC[C@]2(c3ccc4oc5ccccc5c4c3)O[C@@H](COc3ccc(Cl)cc3)CN12 | >300 µM |
| COCc1cc(-c2ccc(Cl)cc2)no1 | 100 µM |
| CNC(=O)N1CCO[C@@H]1c1ccc(Cl)cc1 | >300 µM |
| CC(C)(C)[C@]12CCC(=O)N1C[C@H](COc1ccc(Cl)cc1)O2 | >300 µM |
| O=C1CC[C@]2(c3cccnc3)O[C@@H](COc3ccc(Cl)cc3)CN12 | 300 µM |
| C/N=C(\S)N1CCO[C@@H]1c1ccc(Cl)cc1 | >300 µM |
| O=C1CC[C@]2(c3ccc(-c4ccccc4)cc3)O[C@@H](COc3ccc(Cl)cc3)CN12 | >300 µM |
| O=C1CC[C@]2(c3ccc(Cl)c(Cl)c3)O[C@@H](CSc3ccc(Cl)cc3)CN12 | 100 µM |
| CC(C)(C)OC[C@@H]1CN2C(=O)CC[C@]2(c2ccc(Cl)cc2)O1 | 300 µM |
| COC(=O)c1cc(CO)on1 | >300 µM |
